A1_apoptosis_2: A1 inhibitors via caspase activation, primary screen, cell-based, luminescence, HTS, two replicates. 24,000 tested, under 10 active. AID 2465, 2010. caspase activation, % (no concentration beside the values). MEF A1-2A-BIM cells, caspase-Glo luminescence, 3 h; percent of clofoctol response, DMSO zero; in the data active = caspase activation above about 5.9%; inconclusive = no clear call, values can overlap the other calls; inactive = below about 2.2%
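Test system – A1-2A-BIM-expressing MEF cells · Input – 2500 cells/well · Medium – RPMI-1640 growth medium with 10% FBS · Compound dosing – 50 nL pinned compound · Timing – 3 h compound exposure at 37 °C · Technique – Caspase-Glo luminescence (DEVD substrate) · Evaluation – Caspase-3/7 activity from luminescence increase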
T_cruzi_intra: inhibitors of intracellular Trypanosoma cruzi, primary screen, cell-based, plate reader, single point, set 2; actives 4.9% (n = 22,000); intracellular Trypanosoma cruzi in host cells; activity score (inhibition), % at 5.01 µM; in the data active = activity score above about 55%; inconclusive = no clear call, values can overlap the other calls;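 note: parasites and compound incubated about four days before reading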
INS-1E_ATP_HTS: protection of INS-1E cells from cytokine death, primary screen, ATP luminescence, single point; AID 488910, 2010; INS-1E cytokine-induced death, 48 h; normalised: neutral wells 0, positive control 100; actives 0.1% (n = 20,000); protection from cytokine-induced ATP loss, % at 10 µM;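 active = mean replicate protection from cytokine-induced ATP loss at least 50% and at least 75% of replicates each reaching 50%; inconclusive = meets only one of the two criteria, mean or replicate share; inactive = fails both the mean and replicate share criteria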
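assay system = INS-1E rat insulinoma cells | amount = 8000 cells per well | medium = phenol-red-free RPMI with 5% fetal bovine serum | doses = one compound concentration, pin transfer | timing = 48 h cytokine plus compound treatment, 10 min reagent incubation | also added = IL-1β, TNF-α and IFN-γ cytokine mix | signal = CellTiter-Glo luminescence measuring cellular ATP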
Hits are given with their value; 0 = inactive; ? = inconclusive; - = no result given. This excerpt belongs to a sample that is enriched for hits.

SMILES A1_apoptosis_2 T_cruzi_intra INS-1E_ATP_HTS
Cc1ccc(S(=O)(=O)Nc2cccc3c2O[C@H](CN(C)Cc2ccc(Oc4ccccc4)cc2)[C@@H](C)CN([C@@H](C)CO)C3=O)cc1 - 0 0
C[C@@H]1CN([C@@H](C)CO)C(=O)Cc2cc(NC(=O)Nc3cccc4ccccc34)ccc2O[C@H]1CN(C)Cc1ccccc1 0 - -
COc1ccc(NC(=O)Nc2cccc3c2O[C@H](CN(C)C(=O)Nc2ccc(C(F)(F)F)cc2)[C@H](C)CN([C@H](C)CO)C3=O)cc1 0 0 0
O=C(N/N=C/c1cc(Br)cc(Br)c1O)c1ccccc1O 0 83.1 0
C[C@H](CO)N1C[C@H](C)[C@H](CN(C)C(=O)Nc2ccc3c(c2)OCO3)Oc2ncc(C#Cc3ccccc3)cc2C1=O 0 69.2 -
COC(=O)C(CC#Cc1ccc2c(c1)[C@]1(C(=O)N2)[C@H](C(N)=O)[C@H]2C(=O)O[C@H](c3ccccc3)[C@H](c3ccccc3)N2[C@@H]1c1ccccc1OCCO)C(=O)OC 0 - -
C[C@@H]1CN([C@H](C)CO)C(=O)Cc2cc(NC(=O)Nc3ccc(F)cc3)ccc2O[C@H]1CN(C)Cc1ccc(C(F)(F)F)cc1 - 72.9 0
C[C@H]1CN([C@@H](C)CO)C(=O)c2cccc(NC(=O)c3nc4ccccc4s3)c2O[C@H]1CN(C)Cc1ccc(Oc2ccccc2)cc1 0 68.3 0
C[C@@H]1CN([C@@H](C)CO)C(=O)c2cc(NS(=O)(=O)c3ccc(Cl)cc3)ccc2O[C@@H](C)CCCCO[C@@H]1CN(C)C(=O)Nc1cccc2ccccc12 0 - -
C[C@@H]1CN([C@@H](C)CO)C(=O)c2cccc(NC(=O)C3CCOCC3)c2O[C@@H]1CN(C)Cc1ccc(C(=O)Nc2ccccc2N)cc1 - 0 0
C[C@@H]1CN([C@H](C)CO)C(=O)c2cccc(NC(=O)c3nc4ccccc4s3)c2O[C@@H]1CN(C)S(=O)(=O)c1ccccc1 - 0 0
C[C@@H]1CN([C@@H](C)CO)C(=O)c2cccc(NC(=O)c3ccncc3)c2O[C@@H]1CN(C)C(=O)Nc1ccc(F)cc1 0 0 0
O=C(NO)c1ccc(C(=O)N/N=C/c2ccc3c(c2)OCCO3)cc1 0 0 0
CCCCN(CCCC)c1ccc(/C=N/NC(=O)CCCCCCC(=O)OC)cc1 0 58 0
COc1ccc([Si](C)(C)[C@H]2[C@H](CCn3cc(CCO)nn3)O[C@@]3(C(=O)N(Cc4ccc(N5CCOC5=O)cc4)c4ccccc43)[C@@H]2C)cc1 0 - -
C[C@@H]1CN([C@H](C)CO)C(=O)c2cc(NC(=O)Nc3cccc4ccccc34)ccc2O[C@H]1CN(C)Cc1ccc(Oc2ccccc2)cc1 0 0 -
C[C@H]1CN([C@@H](C)CO)C(=O)Cc2cc(NS(=O)(=O)c3ccc(Cl)cc3)ccc2O[C@@H]1CN(C)Cc1ccc(Cl)c(Cl)c1 - 0 0
C[C@H]1CN([C@@H](C)CO)C(=O)Cc2cc(N(C)C)ccc2O[C@@H]1CN(C)Cc1ccc(Oc2ccccc2)cc1 0 67 0
C[C@@H]1CN([C@@H](C)CO)C(=O)Cc2cc(NS(=O)(=O)c3ccc(Cl)cc3)ccc2O[C@H]1CN(C)Cc1ccccc1 0 - -
C[C@H]1CN([C@@H](C)CO)C(=O)Cc2cc(NS(=O)(=O)c3ccc(F)cc3)ccc2O[C@H]1CN(C)Cc1ccc(Oc2ccccc2)cc1 - 0 0
O=C1O[C@@H](c2ccccc2)[C@@H](c2ccccc2)N2[C@@H](c3ccccc3OCCO)[C@]3(C(=O)Nc4ccccc43)[C@@H](C(=O)NC[C@H](O)c3ccccc3)[C@H]12 0 - -
COc1ccc(NC(=O)N(C)C[C@@H]2Oc3ncc(-c4cccc(C(F)(F)F)c4)cc3C(=O)N([C@H](C)CO)C[C@@H]2C)cc1 0 59.4 -
C[C@@H]1CCCCO[C@@H](CN(C)C(=O)c2ccccc2)[C@@H](C)CN([C@H](C)CO)C(=O)c2cc(NC(=O)Nc3ccc(C(F)(F)F)cc3)ccc2O1 0 67.8 0
Cc1noc(C)c1S(=O)(=O)Nc1ccc2c(c1)CC(=O)N([C@@H](C)CO)C[C@H](C)[C@H](CN(C)Cc1ccccc1)O2 0 0 0
C[C@@H]1CN([C@H](C)CO)C(=O)c2cccc(NC(=O)c3nc4ccccc4s3)c2O[C@H]1CN(C)S(=O)(=O)c1ccccc1 - 0 0
SMILES A1_apoptosis_2 T_cruzi_intra INS-1E_ATP_HTS
O=C(N/N=C/c1cc(I)cc(I)c1O)c1ccccn1 0 91.4 0
C[C@H]1CN([C@@H](C)CO)C(=O)c2cccc(NC(=O)c3cnccn3)c2O[C@H]1CN(C)Cc1ccc(C(=O)Nc2ccccc2N)cc1 0 67.5 0
C[C@H](CO)N1C[C@H](C)[C@H](CN(C)Cc2ccc(Oc3ccccc3)cc2)Oc2c(NC(=O)C3CC3)cccc2C1=O 0 0 0
COc1ccc([Si](C)(C)[C@@H]2[C@@H](CCO)O[C@]3(C(=O)N(Cc4cccc(NC(=O)[C@H](C)O)c4)c4ccccc43)[C@H]2C)cc1 0 - -
COC(=O)CCCCCCC(=O)N/N=C/c1ccccc1 0 - -
C=CC[C@]1(C(=O)NCCN2CCOCC2)COC(c2ccc(OCCCO)cc2)=N1 0 - -
O=C(CCCCCC(=O)NN=C1CCCCCCC1)NO 0 - -
C=CCOC(=O)[C@H]1[C@@H]2C(=O)O[C@@H](c3ccccc3)[C@@H](c3ccccc3)N2[C@@H](c2ccc(OCCOC(=O)[C@@H]3C[C@@H]4C(=O)N[C@@H](CCCCNC(C)=O)C(=O)N4[C@@H]3c3ccc(O)cc3)cc2)[C@]12C(=O)Nc1ccc(I)cc12 0 - -
O=C(CCCCCC(=O)N/N=C/c1ccco1)NO 0 - -
C[C@H](CO)N1C[C@H](C)[C@@H](CN(C)Cc2ccc(C(=O)O)cc2)Oc2c(NC(=O)c3ccncc3)cccc2C1=O 0 0 0
CC(C)NC(=O)Nc1cccc2c1O[C@H](CN(C)Cc1ccc(C(=O)Nc3ccccc3N)cc1)[C@H](C)CN([C@H](C)CO)C2=O 0 0 0
C[C@H]1CN([C@@H](C)CO)C(=O)Cc2cc(NS(C)(=O)=O)ccc2O[C@@H]1CN(C)Cc1ccc(Cl)c(Cl)c1 0 64 0
COc1ccc(S(=O)(=O)N(C)C[C@@H]2OCCCC[C@@H](C)Oc3ccc(NC(=O)Nc4ccc(C(F)(F)F)cc4)cc3C(=O)N([C@H](C)CO)C[C@@H]2C)cc1 - 65 0
O=C(NO)c1ccc(C(=O)N/N=C/c2cc(Br)cc([N+](=O)[O-])c2O)cc1 0 0 0
C[C@@H]1CCCCO[C@@H](CN(C)C(=O)Nc2ccc(F)cc2)[C@@H](C)CN([C@H](C)CO)C(=O)c2cc(NC(=O)Nc3ccc(C(F)(F)F)cc3)ccc2O1 - 64 0
CCOc1cccc(/C=N/NC(=O)CCCCC(=O)NO)c1OCC 0 0 81
Cc1ccc(S(=O)(=O)N(C)C[C@@H]2OCCCC[C@H](C)Oc3ccc(NC(=O)Nc4ccc(C(F)(F)F)cc4)cc3C(=O)N([C@@H](C)CO)C[C@@H]2C)cc1 0 - -
CC1(C)[C@H]2CC=C(/C=N\NC(=O)c3ccccc3O)[C@@H]1C2 0 0 0
C[C@H](CO)N1C[C@H](C)[C@@H](CN(C)Cc2ccc(Oc3ccccc3)cc2)OCc2cnnn2CCCC1=O 0 82.9 -

Screens: PubChem, Broad Institute
